Reference: ChEMBL document CHEMBL3351336, “Synthesis and evaluation of novel triazoles and mannich bases functionalized 1,4-dihydropyridine as angiotensin converting enzyme (ACE) inhibitors” (Bioorg Med Chem, 2014)
Active and inactive are the calls of the source. The calls are words filed in the database; no cut-off is given here.

Legend:
HEK293 = assay: Cytotoxicity against human HEK293 cells after 24 hrs by MTT assay; format: cell-based; settings: HEK293, 24 h
Outline: (§1)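 Cells kept in DMEM with 10% heat-inactivated FBS, penicillin, streptomycin and 2 mM L-glutamine at 37 °C, 5% CO2, passaged every 2–3 days. 1 × 10^4 cells/well seeded, grown 24 h, then exposed to compounds (10 µM–1000 µM) beside vehicle control for 24 h. MTT added for 4 h, formazan dissolved in DMSO, absorbance read at 540 nm; survival versus control, EC50 by probit analysis.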

A549 = assay: Cytotoxicity against human A549 cells after 24 hrs by MTT assay; format: cell-based; settings: A549, 24 h; outline: as §1
[1] = target: T1, Angiotensin-converting enzyme (Oryctolagus cuniculus, UniProt P12822); assay: (§2) Inhibition of rabbit lung ACE using hippuryl-histidyl-leucine as substrate assessed as release of hippuric acid incubated for 10 mins prior to substrate addition measured after 30 mins by spectrophotometry
T1 sequence (P12822 whole entry): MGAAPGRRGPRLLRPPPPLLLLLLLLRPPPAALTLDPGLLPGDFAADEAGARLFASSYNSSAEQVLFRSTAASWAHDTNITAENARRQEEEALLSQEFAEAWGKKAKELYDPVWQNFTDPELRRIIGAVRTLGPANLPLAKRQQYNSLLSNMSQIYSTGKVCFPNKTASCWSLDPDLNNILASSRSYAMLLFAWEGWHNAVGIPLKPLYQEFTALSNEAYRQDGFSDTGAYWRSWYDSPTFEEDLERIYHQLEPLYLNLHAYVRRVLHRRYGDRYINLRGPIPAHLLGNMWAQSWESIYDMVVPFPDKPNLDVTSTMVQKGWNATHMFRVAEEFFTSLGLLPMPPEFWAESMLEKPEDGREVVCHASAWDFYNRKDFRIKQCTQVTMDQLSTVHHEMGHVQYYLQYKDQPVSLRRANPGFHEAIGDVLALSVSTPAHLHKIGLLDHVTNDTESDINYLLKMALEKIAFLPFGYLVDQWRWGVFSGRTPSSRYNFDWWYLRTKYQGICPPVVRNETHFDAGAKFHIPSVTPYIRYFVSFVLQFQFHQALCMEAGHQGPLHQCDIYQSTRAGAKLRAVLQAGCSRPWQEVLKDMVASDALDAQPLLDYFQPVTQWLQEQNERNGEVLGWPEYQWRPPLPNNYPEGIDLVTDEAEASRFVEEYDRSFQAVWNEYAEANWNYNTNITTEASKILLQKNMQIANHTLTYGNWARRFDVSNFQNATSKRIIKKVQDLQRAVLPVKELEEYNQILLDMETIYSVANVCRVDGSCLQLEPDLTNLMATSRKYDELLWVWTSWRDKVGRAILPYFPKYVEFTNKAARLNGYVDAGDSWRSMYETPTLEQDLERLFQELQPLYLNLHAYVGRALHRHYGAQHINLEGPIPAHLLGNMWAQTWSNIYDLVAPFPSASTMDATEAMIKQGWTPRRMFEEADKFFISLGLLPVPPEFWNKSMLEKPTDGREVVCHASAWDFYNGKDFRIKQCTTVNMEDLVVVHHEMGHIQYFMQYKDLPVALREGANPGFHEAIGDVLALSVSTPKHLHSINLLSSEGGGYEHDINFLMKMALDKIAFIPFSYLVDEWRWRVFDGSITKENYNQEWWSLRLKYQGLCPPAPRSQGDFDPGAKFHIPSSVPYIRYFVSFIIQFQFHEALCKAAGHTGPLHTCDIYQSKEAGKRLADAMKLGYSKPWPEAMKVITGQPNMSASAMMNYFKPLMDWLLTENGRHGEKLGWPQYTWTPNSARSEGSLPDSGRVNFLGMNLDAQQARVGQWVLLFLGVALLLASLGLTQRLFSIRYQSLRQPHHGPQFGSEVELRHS

[2] = target: T2, Angiotensin-converting enzyme (Oryctolagus cuniculus) (UniProt P12822); assay: as §2
T2 sequence (whole entry): T1 sequence (P12822 whole entry)

IC50 [1] | inhibition [2] | SMILES | IC50 (HEK293) | IC50 (A549)
0.409 µM | Dose-dependent effect | CCOC(=O)C1=C(C)NC(C)=C(C(=O)OCC)C1c1cccc(OC)c1OCc1cn(CC(=O)Nc2nnc(C(F)(F)F)s2)nn1 | > 1000 µM | > 1000 µM
– | inactive | CCOC(=O)C1=C(C)NC(C)=C(C(=O)OCC)C1c1cc(Br)cc(Br)c1OCC#CCN1CCN(c2ccccn2)CC1 | – | –
– | inactive | CCOC(=O)C1=C(C)NC(C)=C(C(=O)OCC)C1c1cccc(OC)c1OCC#CCN1CCN(c2ccccc2)CC1 | – | –
– | inactive | CCOC(=O)C1=C(C)NC(C)=C(C(=O)OCC)C1c1cc(Br)cc(Br)c1OCc1cn(CC(=O)Nc2cccc(C(=O)O)c2)nn1 | – | –
0.653 µM | Dose-dependent effect | CCOC(=O)C1=C(C)NC(C)=C(C(=O)OCC)C1c1cccc(OC)c1OCc1cn(CCC(F)(F)C(F)(F)C(F)(F)C(F)(F)C(F)(F)C(F)(F)C(F)(F)C(F)(F)F)nn1 | > 1000 µM | > 1000 µM
0.928 µM | Dose-dependent effect | CCOC(=O)C1=C(C)NC(C)=C(C(=O)OCC)C1c1cc(Br)cc(Br)c1OCC#CCN1CCN(CCO)CC1 | > 1000 µM | > 1000 µM
– | inactive | CCOC(=O)C1=C(C)NC(C)=C(C(=O)OCC)C1c1cc(Br)ccc1OCC#CCN1CCOCC1 | – | –
0.713 µM | Dose-dependent effect | CCOC(=O)C1=C(C)NC(C)=C(C(=O)OCC)C1c1cccc(OC)c1OCc1cn(CC(=O)Nc2nc3ccc(F)cc3s2)nn1 | > 1000 µM | > 1000 µM
– | inactive | CCOC(=O)C1=C(C)NC(C)=C(C(=O)OCC)C1c1cc(Br)cc(Br)c1OCC#CCN1CCN(C)CC1 | – | –
– | inactive | CCOC(=O)C1=C(C)NC(C)=C(C(=O)OCC)C1c1cc(Br)ccc1OCC#CCN1CCN(c2ccccn2)CC1 | – | –
– | – | COc1cccc2c1C(=O)c1c(O)c3c(c(O)c1C2=O)C[C@@](O)(C(=O)CO)C[C@@H]3O[C@H]1C[C@H](N)[C@H](O)[C@H](C)O1 [DOXORUBICIN] | 0.69 µM | 2.6 µM
– | inactive | CCOC(=O)C1=C(C)NC(C)=C(C(=O)OCC)C1c1cccc(OC)c1OCC#CCN1CCC(C(=O)OCC)CC1 | – | –
– | inactive | CCOC(=O)C1=C(C)NC(C)=C(C(=O)OCC)C1c1cc(Br)cc(Br)c1OCc1cn(CC(=O)NCCC(=O)O)nn1 | – | –
– | inactive | CCOC(=O)C1=C(C)NC(C)=C(C(=O)OCC)C1c1cccc(OC)c1OCC#CCN1CCCC1 | – | –
– | inactive | CCOC(=O)C1=C(C)NC(C)=C(C(=O)OCC)C1c1cc(Br)cc(Br)c1OCc1cn(CC(=O)NC2CC2)nn1 | – | –
– | inactive | CCOC(=O)C1=C(C)NC(C)=C(C(=O)OCC)C1c1cccc(OC)c1OCC#CCN1CCOCC1 | – | –
– | inactive | CCOC(=O)C1=C(C)NC(C)=C(C(=O)OCC)C1c1cc(Br)cc(Br)c1OCC#CCN1CCN(c2ccc(F)cc2)CC1 | – | –
– | inactive | CCOC(=O)C1=C(C)NC(C)=C(C(=O)OCC)C1c1cccc(OC)c1OCC#CCN1CCN(C)CC1 | – | –
– | inactive | CCOC(=O)C1=C(C)NC(C)=C(C(=O)OCC)C1c1cc(Br)ccc1OCc1cn(CC(=O)NC2CCCCC2)nn1 | – | –
– | inactive | CCOC(=O)C1=C(C)NC(C)=C(C(=O)OCC)C1c1cc(Br)ccc1OCc1cn(CC(=O)Nc2nnc(C(F)(F)F)s2)nn1 | – | –
– | inactive | CCOC(=O)C1=C(C)NC(C)=C(C(=O)OCC)C1c1cc(Br)cc(Br)c1OCc1cn(CC(=O)NCc2ccc(OC(F)(F)F)cc2)nn1 | – | –
– | inactive | CCOC(=O)C1=C(C)NC(C)=C(C(=O)OCC)C1c1cc(Br)cc(Br)c1OCc1cn(CC(=O)Nc2ccc(SC(F)(F)F)cc2)nn1 | – | –

SMILES | IC50 [1] | inhibition [2] | IC50 (HEK293) | IC50 (A549)
NCCCC[C@H](N[C@@H](CCc1ccccc1)C(=O)O)C(=O)N1CCC[C@H]1C(=O)O [LISINOPRIL ANHYDROUS] | 0.281 µM | – | – | –
